Here are results for four molecules from ChEMBL document CHEMBL1129996, “1-Aryl-3,5-dihydro-4H-2,3-benzodiazepin-4-ones: novel AMPA receptor antagonists” (J Med Chem, 1997).

Several values for one entry are separate records, joined by “and”; a condition that tells them apart may be missing. Equal values may be shown once.

In data set [1] the test system is Mus musculus. Kind of data set: Pentylenetetrazole-induced seizures in Swiss mice after 45 min pretreatment at a dose range 10-150 uM/kg. In kind it is functional.
Data set [2] concerns Mus musculus. Description: Anticonvulsant activity against tonic phase of the audiogenic seizures in DBA / 2 mice 30 min after ip administration at a dose range 10-133 uM/kg. Type of data set: functional. As to conditions: 0.5 h. In a few lines:
(§1)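 Groups of 10 DBA/2 mice of either sex; drug ip (0.1 mL/10 g) as fresh solution in 50% DMSO/50% saline, 30 min before auditory stimulation (12-16 kHz, 109 dB, 60 s or until tonic extension) under perspex dome after 60 s habituation. Latency and incidence of wild running, clonic and tonic phases scored; ED50 (95% confidence limits) by Litchfield-Wilcoxon.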

Data set [3] in a line: Relative lipophilicity of compound. Type of data set: physicochemical. The conditions noted are these: reversed-phase TLC, acetone/water 2:1. In a few lines:
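Reversed-phase TLC type lipophilicity: plates dried 105 °C 1 h, mobile phase acetone:water 2:1, 1 µL of 3 mg/mL CHCl3 solution spotted; five runs with varied positions, mean Rf converted as Rm = log[(1/Rf) - 1].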

Data set [4] is described as follows: Motor toxicity in 50% of mice on locomotion assessed by Rotarod test following 30 min ip administration. Type of data set: organism-based. As to conditions: mouse, in vivo. In a few lines: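 Male Swiss mice (20-26 g, 48-54 days), groups of 10, trained on rotarod (3 cm, 8 rpm); tested 30 min after ip dosing. Impairment = failure to stay on for 2 min; TD50 (95% confidence limits) by Litchfield-Wilcoxon.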
(In general: The rotarod test checks motor coordination on a turning rod.)

The subject of data set [5] is Mus musculus. Description: Anticonvulsant activity against the maximal electroshock in Swiss mice after 45 minutes pretreatment at a dose range 10-150 uM/kg. In kind it is functional. In a few lines:
(§2)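 Swiss mice dosed ip in 50% DMSO/50% saline 45 min before ear-clip electroshock (50 mA, 20 ms pulses, 35 Hz, 400 ms). Protection = abolition of tonic hindlimb extension. Usually 4-5 doses with 8-10 mice each; ED50 (95% confidence limits) by Litchfield-Wilcoxon.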

Data set [6] can be described thus: Therapeutic index it is the ratio between TD50 and ED50 (from the clonic phase of the audiogenic seizures). As to conditions: read-out: TI. In a few lines: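 Therapeutic index computed as rotarod TD50 divided by ED50 for the clonic phase of audiogenic seizures in DBA/2 mice.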
Data set [7] relates to Mus musculus. Kind of data set: Anticonvulsant activity against clonic phase of the audiogenic seizures in DBA / 2 mice 30 min after ip administration at a dose range 10-133 uM/kg. In kind it is functional. The conditions noted are these: 0.5 h. In a few lines:
as §1

For data set [8], the system named is Mus musculus. Description: Anticonvulsant activity against the clonic seizures induced by icv injection of AMPA in DBA / 2 mice at a dose range of 10-66 uM/kg. As to conditions: central. In kind it is functional.
Data set [9] is filed under the species Mus musculus. Kind of data set: Audiogenic seizures after concomitant treatment with Flumazenil (24.72 uM) in DBA / 2 mice tonic phase. In kind it is functional.
The test system of data set [10] is Mus musculus. Description: Anticonvulsant activity against clonic phase of the audiogenic seizures in DBA / 2 mice 30 min after ip administration at a dose range 10-66 uM/kg. As to conditions: 0.5 h. Type of data set: functional. In a few lines:
as §1

The species entered for data set [11] is Mus musculus. Kind of data set: Audiogenic seizures after concomitant treatment with Flumazenil (24.72 uM) in DBA / 2 mice clonic phase. In kind it is functional.
Data set [12] has as its system Mus musculus. Description: Anticonvulsant activity against the tonic seizures induced by icv injection of AMPA in DBA / 2 mice at a dose range of 10-66 uM/kg. Type of data set: functional. The conditions noted are these: central.
The species named for data set [13] is Mus musculus. Kind of data set: Audiogenic seizures after concomitant treatment with Flumazenil (8.24 uM) in DBA / 2 mice clonic phase. Type of data set: functional.
The species named for data set [14] is Mus musculus. Kind of data set: Audiogenic seizures after concomitant treatment with Flumazenil (8.24 uM) in DBA / 2 mice tonic phase. In kind it is functional.
In data set [15] the test system is Mus musculus. Description: Anticonvulsant activity against tonic phase of the audiogenic seizures in DBA / 2 mice 30 min after ip administration at a dose range 10-66 uM/kg. The conditions noted are these: 0.5 h. Type of data set: functional. In a few lines:
as §1

Data set [16] concerns Mus musculus. Description: Anticonvulsant activity against the tonic seizures induced by icv injection of AMPA in DBA / 2 mice at a dose range of 10-100 uM/kg. In kind it is functional. The conditions noted are these: central.
Data set [17] deals with Mus musculus. Description: Audiogenic seizures after pretreatment with Aniracetam in DBA / 2 mice tonic phase at a dose range of 10-200 uM/kg. Type of data set: functional. In a few lines: (§3)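 DBA/2 mice pretreated with aniracetam 50 nmol icv 60 min before auditory testing, with ip 2,3-benzodiazepine; audiogenic clonic and tonic phases scored; ED50 by Litchfield-Wilcoxon.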

Data set [18] concerns Mus musculus. Kind of data set: Anticonvulsant activity against clonic phase of the audiogenic seizures in DBA / 2 mice 30 min after ip administration at a dose range 3.3-100 uM/kg. In kind it is functional. The conditions noted are these: 0.5 h. In a few lines:
as §1

In data set [19] the test system is Mus musculus. Description: Audiogenic seizures after pretreatment with Aniracetam in DBA / 2 mice clonic phase at a dose range of 10-200 uM/kg. Type of data set: functional. In a few lines: as §3
The test system of data set [20] is Mus musculus. Description: Anticonvulsant activity against the clonic seizures induced by icv injection of AMPA in DBA / 2 mice at a dose range of 10-100 uM/kg. As to conditions: central. In kind it is functional.
The test system of data set [21] is Mus musculus. Description: Anticonvulsant activity against tonic phase of the audiogenic seizures in DBA / 2 mice 30 min after ip administration at a dose range 3.3-100 uM/kg. As to conditions: 0.5 h. Type of data set: functional. In a few lines: as §1
The subject of data set [22] is Mus musculus. Description: Anticonvulsant activity against the maximal electroshock in Swiss mice after 45 minutes pretreatment at a dose range 10-100 uM/kg. Type of data set: functional. In a few lines: as §2
A general note: The maximal electroshock test induces tonic seizures with an electrical stimulus.

For data set [23], the system named is Mus musculus. Kind of data set: Pentylenetetrazole-induced seizures in Swiss mice after 45 min pretreatment at a dose range 10-100 uM/kg. Type of data set: functional. In a few lines: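 Male Swiss mice (20-26 g), compound ip in 50% DMSO/50% saline 45 min before sc pentylenetetrazole at CD97 (85 mg/kg), then observed 30 min. Protection is absence of clonic spasms lasting at least 5 s. Typically 4-5 doses, 8-10 mice per dose. ED50 with 95% confidence limits by Litchfield and Wilcoxon.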

Data set [24] deals with Mus musculus. Kind of data set: Anticonvulsant activity against tonic phase of the audiogenic seizures in DBA / 2 mice 30 min after ip administration at a dose range 3.3-66 uM/kg. In kind it is functional. The conditions noted are these: 0.5 h. In a few lines: (§4)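 Groups of 10 DBA/2 mice of either sex, dosed ip (0.1 mL/10 g) with fresh solution in 50% DMSO/50% saline; 30 min later exposed under a perspex dome (after 60 s habituation) to 12-16 kHz, 109 dB sound for 60 s or until tonic extension. Scored for latency and incidence of wild running, clonus, tonus; ED50 (95% limits) by Litchfield-Wilcoxon.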

The test system of data set [25] is Mus musculus. Kind of data set: Anticonvulsant activity against clonic phase of the audiogenic seizures in DBA / 2 mice 30 min after ip administration at a dose range 3.3-66 uM/kg. Type of data set: functional. As to conditions: 0.5 h. In a few lines:
as §4

Regarding `COc1cc2c(cc1OC)C(c1ccc(Br)cc1)=NNC(=O)C2`, the 50% effective dose (ED50) (commonly the dose that gives a 50% effect, or the effect in half of the subjects) in the data set with Mus musculus [1] was more than 150 µmol/kg; in the data set with Mus musculus [2], 82.5 µmol/kg and 30.7 mg/kg; with Mus musculus [5], 123 µmol/kg; with Mus musculus [7], 110 µmol/kg and 41.2 mg/kg. The same molecule registered a Rm in data set [3] of 0.052. Moreover, the TD50 (commonly the dose at which the toxic effect under study appears in half of the subjects) at 0.5 h in [4] came out at 226 µmol/kg. The therapeutic index (TD50/ED50) in [6] amounted to 2.

On to `COc1cc2c(cc1OC)C(c1cccc(N)c1)=NNC(=O)C2`, for which the ED50 in the data set with Mus musculus [8] was 30.9 µmol/kg; in the data set filed under Mus musculus [9], 17.5 µmol/kg; in the data set with Mus musculus [10], 19.3 µmol/kg and 6 mg/kg; in the data set filed under Mus musculus [11], 29.2 µmol/kg; in the data set on Mus musculus [12], 27.8 µmol/kg; in the data set listed under Mus musculus [13], 21 µmol/kg. For the same molecule, the ED50 in the data set filed under Mus musculus [14] was 18.2 µmol/kg; in the data set on Mus musculus [15], 18.3 µmol/kg and 5.69 mg/kg. The molecule also showed a Rm in data set [3] of -0.525. In [4], this molecule yielded a TD50 at 0.5 h of 51.5 µmol/kg. Besides, the therapeutic index (TD50/ED50) in data set [6] stood at 2.7.

On to `COc1cc2c(cc1OC)C(c1ccc(N)cc1)=NNC(=O)C2`, for which the ED50 in the data set on Mus musculus [16] is 25 µmol/kg; in the data set on Mus musculus [1] it was 22.6 µmol/kg; in the data set on Mus musculus [17] it was 58.2 µmol/kg; in the data set listed under Mus musculus [9], 10.2 µmol/kg; in the data set filed under Mus musculus [11], 12 µmol/kg; with Mus musculus [18] it was 15 µmol/kg and 4.66 mg/kg. Also, the ED50 is 15.9 µmol/kg in the data set with Mus musculus [5]; 65.2 µmol/kg in the data set on Mus musculus [19]; 32.1 µmol/kg in the data set with Mus musculus [20]; 12.6 µmol/kg and 3.92 mg/kg in the data set with Mus musculus [21]; 14.1 µmol/kg in the data set filed under Mus musculus [13]; 12 µmol/kg in the data set filed under Mus musculus [14]. The same molecule came in with a Rm in [3] of -0.602. In [4], the TD50 at 0.5 h came to 56.8 µmol/kg. Moreover, the therapeutic index (TD50/ED50) in data set [6] was found to be 3.8.

Regarding `CC1=NN=C(c2ccc(N)cc2)c2cc3c(cc2C1)OCO3` [GYKI-52466], the ED50 is 35.7 µmol/kg in the data set with Mus musculus [22]; 40.5 µmol/kg with Mus musculus [16]; 100 µmol/kg with Mus musculus [17]; 29.7 µmol/kg in the data set filed under Mus musculus [9]; 68.3 µmol/kg in the data set with Mus musculus [23]; 25.3 µmol/kg and 7.41 mg/kg in the data set on Mus musculus [24]. Besides, the ED50 in the data set filed under Mus musculus [11] was 39.5 µmol/kg; with Mus musculus [19], 134 µmol/kg; in the data set with Mus musculus [20] it was 57.5 µmol/kg; in the data set filed under Mus musculus [13], 37.8 µmol/kg; in the data set filed under Mus musculus [14], 26.7 µmol/kg; with Mus musculus [25], 35.8 µmol/kg and 10.5 mg/kg. The same molecule registered a Rm in data set [3] of -0.298. Also, in data set [4], the TD50 at 0.5 h turned out to be 76.1 µmol/kg.
